According to ChEMBL document CHEMBL5058577, “EUbOPEN Chemogenomics Library 2 (Multiplex)” (2022):

System: HEK-293T
Test: Multiplex assay against HEK293T
Type: toxicity, cell-based
Conditions: human
Method in brief: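 Cells stained live at seeding with Hoechst33342, BioTracker Green Microtubule Cytoskeleton Dye, MitoTracker Red and Annexin V Alexa Fluor 680 were imaged on a CQ1 microscope at 37°C and 5% CO2 after compound addition. Their classification by CellPathfinder machine-learning gating ran from Hoechst high-intensity objects versus normal cells, to healthy, pyknosed or fragmented nuclei among normal cells, to mitotic or apoptotic among pyknosed cells. Tubulin, mitochondrial-mass and membrane-permeability phenotypes are per cents of healthy-nucleus cells.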

[1] = 12 h, 1 µM, compound concentration 1 uM, replicate 1
[2] = 12 h, 1 µM, compound concentration 1 uM, replicate 2
[3] = 12 h, 10 µM, compound concentration 10 uM, replicate 1
[4] = 12 h, 10 µM, compound concentration 10 uM, replicate 2
[5] = 24 h, 1 µM, compound concentration 1 uM, replicate 1
[6] = 24 h, 1 µM, compound concentration 1 uM, replicate 2
[7] = 24 h, 10 µM, compound concentration 10 uM, replicate 1
[8] = 24 h, 10 µM, compound concentration 10 uM, replicate 2
[9] = 48 h, 1 µM, compound concentration 1 uM, replicate 1
[10] = 48 h, 1 µM, compound concentration 1 uM, replicate 2
[11] = 48 h, 10 µM, compound concentration 10 uM, replicate 1
[12] = 48 h, 10 µM, compound concentration 10 uM, replicate 2

## CC(/C=C1\SC(=S)N(CCCC(=O)Nc2ccc(C(=O)O)c(O)c2)C1=O)=C\c1ccccc1
[1]
  Population Apoptotic (%): 34%
  Population Fragmented Nuclei (%): 6%
  Population Healthy Nuclei (%): 81%
  Population Hoechst High Intensity Objects (%): 6%
  Population Membrane Permeable-Phenotype (%): 0%
  Population Mitochondria Different-Phenotype (%): 41%
  Population Mitotic Cells (%): 65%
  Population Normal (%): 93%
  Population Pyknosed Nuclei (%): 11%
  Population Tubulin-Different-Phenotype (%): 31%
  Total Cell Count: 422
[2]
  Population Apoptotic (%): 50%
  Population Healthy Nuclei (%): 84%
  Population Mitochondria Different-Phenotype (%): 62%
  Population Mitotic Cells (%): 50%
  Population Pyknosed Nuclei (%): 8%
  Population Tubulin-Different-Phenotype (%): 20%
  Total Cell Count: 389
[3]
  Population Apoptotic (%): 43%
  Population Fragmented Nuclei (%): 5%
  Population Healthy Nuclei (%): 76%
  Population Hoechst High Intensity Objects (%): 7%
  Population Membrane Permeable-Phenotype (%): 0%
  Population Mitochondria Different-Phenotype (%): 45%
  Population Mitotic Cells (%): 56%
  Population Normal (%): 92%
  Population Pyknosed Nuclei (%): 18%
  Population Tubulin-Different-Phenotype (%): 35%
  Total Cell Count: 313
[4]
  Population Apoptotic (%): 51%
  Population Healthy Nuclei (%): 79%
  Population Mitochondria Different-Phenotype (%): 49%
  Population Mitotic Cells (%): 48%
  Population Pyknosed Nuclei (%): 15%
  Population Tubulin-Different-Phenotype (%): 26%
  Total Cell Count: 327
[5]
  Population Apoptotic (%): 27%
  Population Fragmented Nuclei (%): 9%
  Population Healthy Nuclei (%): 79%
  Population Hoechst High Intensity Objects (%): 4%
  Population Membrane Permeable-Phenotype (%): 0%
  Population Mitochondria Different-Phenotype (%): 28%
  Population Mitotic Cells (%): 72%
  Population Normal (%): 95%
  Population Pyknosed Nuclei (%): 10%
  Population Tubulin-Different-Phenotype (%): 26%
  Total Cell Count: 604
[6]
  Population Apoptotic (%): 31%
  Population Fragmented Nuclei (%): 7%
  Population Healthy Nuclei (%): 83%
  Population Hoechst High Intensity Objects (%): 7%
  Population Mitochondria Different-Phenotype (%): 52%
  Population Mitotic Cells (%): 68%
  Population Normal (%): 92%
  Population Pyknosed Nuclei (%): 8%
  Population Tubulin-Different-Phenotype (%): 21%
  Total Cell Count: 491
[7]
  Population Apoptotic (%): 33%
  Population Fragmented Nuclei (%): 8%
  Population Healthy Nuclei (%): 75%
  Population Hoechst High Intensity Objects (%): 5%
  Population Membrane Permeable-Phenotype (%): 0%
  Population Mitochondria Different-Phenotype (%): 34%
  Population Mitotic Cells (%): 66%
  Population Normal (%): 94%
  Population Pyknosed Nuclei (%): 16%
  Population Tubulin-Different-Phenotype (%): 31%
  Total Cell Count: 369
[8]
  Population Apoptotic (%): 39%
  Population Healthy Nuclei (%): 79%
  Population Hoechst High Intensity Objects (%): 6%
  Population Mitochondria Different-Phenotype (%): 40%
  Population Mitotic Cells (%): 60%
  Population Normal (%): 93%
  Population Pyknosed Nuclei (%): 12%
  Population Tubulin-Different-Phenotype (%): 20%
  Total Cell Count: 422
[9]
  Population Apoptotic (%): 23%
  Population Fragmented Nuclei (%): 13%
  Population Healthy Nuclei (%): 79%
  Population Hoechst High Intensity Objects (%): 2%
  Population Membrane Permeable-Phenotype (%): 1%
  Population Mitochondria Different-Phenotype (%): 16%
  Population Mitotic Cells (%): 76%
  Population Normal (%): 97%
  Population Pyknosed Nuclei (%): 7%
  Population Tubulin-Different-Phenotype (%): 14%
  Total Cell Count: 998
[10]
  Population Apoptotic (%): 19%
  Population Fragmented Nuclei (%): 14%
  Population Hoechst High Intensity Objects (%): 5%
  Population Membrane Permeable-Phenotype (%): 0%
  Population Mitochondria Different-Phenotype (%): 26%
  Population Mitotic Cells (%): 80%
  Population Normal (%): 94%
  Population Pyknosed Nuclei (%): 6%
  Population Tubulin-Different-Phenotype (%): 13%
  Total Cell Count: 673
[11]
  Population Apoptotic (%): 24%
  Population Fragmented Nuclei (%): 9%
  Population Healthy Nuclei (%): 79%
  Population Hoechst High Intensity Objects (%): 3%
  Population Membrane Permeable-Phenotype (%): 2%
  Population Mitochondria Different-Phenotype (%): 25%
  Population Mitotic Cells (%): 75%
  Population Normal (%): 96%
  Population Pyknosed Nuclei (%): 10%
  Population Tubulin-Different-Phenotype (%): 22%
  Total Cell Count: 479
[12]
  Population Apoptotic (%): 39%
  Population Fragmented Nuclei (%): 11%
  Population Healthy Nuclei (%): 82%
  Population Hoechst High Intensity Objects (%): 5%
  Population Mitochondria Different-Phenotype (%): 23%
  Population Mitotic Cells (%): 60%
  Population Normal (%): 94%
  Population Pyknosed Nuclei (%): 6%
  Population Tubulin-Different-Phenotype (%): 24%
  Total Cell Count: 555

## Cc1cnc(-c2cc(N3CCN(C(=O)CCS(C)(=O)=O)CC3)ncc2Cl)c(C)c1
[1]
  Population Apoptotic (%): 29%
  Population Fragmented Nuclei (%): 6%
  Population Healthy Nuclei (%): 76%
  Population Hoechst High Intensity Objects (%): 4%
  Population Membrane Permeable-Phenotype (%): 0%
  Population Mitochondria Different-Phenotype (%): 50%
  Population Mitotic Cells (%): 70%
  Population Normal (%): 95%
  Population Pyknosed Nuclei (%): 16%
  Population Tubulin-Different-Phenotype (%): 33%
  Total Cell Count: 276
[2]
  Population Apoptotic (%): 42%
  Population Healthy Nuclei (%): 75%
  Population Hoechst High Intensity Objects (%): 9%
  Population Mitochondria Different-Phenotype (%): 69%
  Population Mitotic Cells (%): 57%
  Population Normal (%): 90%
  Population Pyknosed Nuclei (%): 17%
  Population Tubulin-Different-Phenotype (%): 24%
  Total Cell Count: 294
[3]
  Population Apoptotic (%): 42%
  Population Fragmented Nuclei (%): 7%
  Population Healthy Nuclei (%): 82%
  Population Hoechst High Intensity Objects (%): 10%
  Population Membrane Permeable-Phenotype (%): 0%
  Population Mitochondria Different-Phenotype (%): 47%
  Population Mitotic Cells (%): 57%
  Population Normal (%): 89%
  Population Pyknosed Nuclei (%): 10%
  Population Tubulin-Different-Phenotype (%): 40%
  Total Cell Count: 409
[4]
  Population Apoptotic (%): 45%
  Population Healthy Nuclei (%): 75%
  Population Hoechst High Intensity Objects (%): 7%
  Population Mitochondria Different-Phenotype (%): 70%
  Population Mitotic Cells (%): 54%
  Population Normal (%): 92%
  Population Pyknosed Nuclei (%): 17%
  Population Tubulin-Different-Phenotype (%): 39%
  Total Cell Count: 288
[5]
  Population Apoptotic (%): 36%
  Population Fragmented Nuclei (%): 8%
  Population Healthy Nuclei (%): 78%
  Population Hoechst High Intensity Objects (%): 2%
  Population Membrane Permeable-Phenotype (%): 1%
  Population Mitochondria Different-Phenotype (%): 30%
  Population Mitotic Cells (%): 63%
  Population Normal (%): 97%
  Population Pyknosed Nuclei (%): 12%
  Population Tubulin-Different-Phenotype (%): 21%
  Total Cell Count: 368
[6]
  Population Apoptotic (%): 40%
  Population Fragmented Nuclei (%): 7%
  Population Healthy Nuclei (%): 83%
  Population Hoechst High Intensity Objects (%): 6%
  Population Membrane Permeable-Phenotype (%): 0%
  Population Mitochondria Different-Phenotype (%): 36%
  Population Mitotic Cells (%): 60%
  Population Normal (%): 93%
  Population Pyknosed Nuclei (%): 9%
  Population Tubulin-Different-Phenotype (%): 13%
  Total Cell Count: 413
[7]
  Population Apoptotic (%): 33%
  Population Fragmented Nuclei (%): 15%
  Population Healthy Nuclei (%): 76%
  Population Hoechst High Intensity Objects (%): 5%
  Population Membrane Permeable-Phenotype (%): 0%
  Population Mitochondria Different-Phenotype (%): 29%
  Population Mitotic Cells (%): 66%
  Population Normal (%): 94%
  Population Pyknosed Nuclei (%): 8%
  Population Tubulin-Different-Phenotype (%): 31%
  Total Cell Count: 550
[8]
  Population Apoptotic (%): 51%
  Population Fragmented Nuclei (%): 7%
  Population Healthy Nuclei (%): 80%
  Population Mitochondria Different-Phenotype (%): 47%
  Population Mitotic Cells (%): 48%
  Population Pyknosed Nuclei (%): 12%
  Population Tubulin-Different-Phenotype (%): 22%
  Total Cell Count: 392
[9]
  Population Apoptotic (%): 27%
  Population Fragmented Nuclei (%): 17%
  Population Healthy Nuclei (%): 76%
  Population Hoechst High Intensity Objects (%): 1%
  Population Membrane Permeable-Phenotype (%): 1%
  Population Mitochondria Different-Phenotype (%): 17%
  Population Mitotic Cells (%): 72%
  Population Normal (%): 98%
  Population Pyknosed Nuclei (%): 6%
  Population Tubulin-Different-Phenotype (%): 10%
  Total Cell Count: 718
[10]
  Population Apoptotic (%): 34%
  Population Fragmented Nuclei (%): 14%
  Population Healthy Nuclei (%): 78%
  Population Hoechst High Intensity Objects (%): 2%
  Population Membrane Permeable-Phenotype (%): 0%
  Population Mitochondria Different-Phenotype (%): 22%
  Population Mitotic Cells (%): 65%
  Population Normal (%): 97%
  Population Tubulin-Different-Phenotype (%): 6%
  Total Cell Count: 595
[11]
  Population Apoptotic (%): 25%
  Population Fragmented Nuclei (%): 14%
  Population Healthy Nuclei (%): 78%
  Population Hoechst High Intensity Objects (%): 4%
  Population Membrane Permeable-Phenotype (%): 0%
  Population Mitochondria Different-Phenotype (%): 23%
  Population Mitotic Cells (%): 74%
  Population Normal (%): 95%
  Population Pyknosed Nuclei (%): 7%
  Population Tubulin-Different-Phenotype (%): 17%
  Total Cell Count: 753
[12]
  Population Apoptotic (%): 36%
  Population Healthy Nuclei (%): 77%
  Population Hoechst High Intensity Objects (%): 3%
  Population Mitochondria Different-Phenotype (%): 32%
  Population Mitotic Cells (%): 63%
  Population Normal (%): 96%
  Population Pyknosed Nuclei (%): 8%
  Population Tubulin-Different-Phenotype (%): 15%
  Total Cell Count: 576
